VIM-2 inh: blocks Pseudomonas aeruginosa VIM-2 metallo-beta-lactamase; actives 0.89% (n = 290,000); inhibition, % at 5.6 µM; purified VIM-2, nitrocefin hydrolysis, epi-absorbance fluorescence;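 active means inhibition above the mean of all tested compounds plus 3 SD, cutoff set per screening run, cut at about 7.5% in these data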;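 further: red hydrolysis product quenches plate fluorescence so inhibitors raise well fluorescence; 0% = enzyme with DMSO and 100% = DMSO without enzyme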
PABP1 MLLE inh: blocks PAM2 peptide binding to the PABP1 MLLE domain; GST-MLLE / FITC-PAM2 fluorescence polarization; inhibition, % at 20 µM; actives 0.36% (n = 360,000); in the data active means inhibition above about 35%, passing the limit was not always enough;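 further: plate controls were DMSO wells with GST-MLLE for no effect and wells lacking GST-MLLE protein for full effect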
PABP polyA inh: PABP-poly(A) binding inhibition. PABP-poly(A) RNA binding, fluorescence polarization. calls only at 35 µM. actives 1% (n = 290,000);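 further: calls also rest on retests at 20 µM and on dose response follow-up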
IMP-1 inhibitor: blocks Pseudomonas aeruginosa IMP-1 metallo-beta-lactamase. purified IMP-1, nitrocefin hydrolysis, epi-absorbance fluorescence. actives 0.45% (n = 290,000). inhibition, % at 5.6 µM;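 active means inhibition above the mean plus 3 SD of all compounds in the same screening run, cut at about 4.5% in these data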;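 further: 0% = IMP-1 with DMSO and 100% = DMSO wells lacking enzyme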
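assay system = purified recombinant IMP-1 metallo-beta-lactamase enzyme | schedule = 15 min preincubation plus 25 min reaction at 25 °C | signal = Epi-absorbance fluorescence, 480 nm excitation, 530 nm emission | read-out basis = percent inhibition from optical density relative to buffer-blank wells | controls = IMP-1 with DMSO as 0%, enzyme-free DMSO as 100%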
eIF4H FP inh: inhibitors of RNA binding by human eIF4H | eIF4H fluorescence polarization binding assay | actives 0.94% (n = 290,000) | inhibition, % at 35 µM;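 further: calls also rest on retests at 20 µM and on dose response follow-up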
Numbers without * were called inactive; i = inactive; ? = inconclusive; · = no result shown; + = active, no number. Most compounds without a hit are left out; they make up all but 2.2% or so of the library. Unless noted, how the calls were made is not given here.

SMILES	VIM-2 inh	PABP1 MLLE inh	PABP polyA inh	IMP-1 inhibitor	eIF4H FP inh
CCN1CCN(C(c2ccc(C(F)(F)F)cc2)c2ccc3cccnc3c2O)CC1 (stereo unspecified)	-5	41*	i	-4	4
Cc1ccccc1NC(=O)CN1C(=O)S/C(=C\c2cccn2-c2cccc(C(=O)O)c2)C1=O	-2	6	+	-2	81*
COc1cc(OC)c(S(=O)(=O)NC(C)C)cc1S(=O)(=O)NC(C)C	-2	2	i	-1	8
COC(=O)c1cc(C)sc1NC(=O)c1ccco1	8.1*	-3	i	0	3
O=C(O)c1ccc(N/N=C/C2=Cc3ccccc3OC2)cc1	0	-6	i	-3	-4
COc1ccc(N2COC3c4cccc5cccc(c45)C32)cc1 (stereo unspecified)	1	13	i	4.7*	?
CC(=O)C(C)Oc1ccc2c3c(c(=O)oc2c1)CCCC3 (stereo unspecified)	3	5	i	-5	1
CCOc1ccc(N2CC(C(=O)Nc3cccc(C(=O)NC4CC4)c3)CC2=O)cc1 (stereo unspecified)	·	-36	·	·	·
Cc1ccc(C(=O)N/C(=C\c2ccco2)C(=O)NCCCn2ccnc2)cc1C	3	3	i	9.7*	2
O=C(CSc1ccc2nnc(-c3cccs3)n2n1)N1CCCC1	8.1*	-2	i	-5	6
CCc1nnc(NC(=O)CCC(=O)NCCc2ccc(OC)c(OC)c2)s1	-3	-8	i	-1	-13
Cc1ccc(S(=O)(=O)NC2CC2)cc1	0	-6	i	-6	-1
CCCOC(=O)Nc1nc2ccccc2o1	-1	11	+	-2	72*
O=c1cccccc1NN=C1CCCCCC1	-2	18	+	-4	59*
O=C(COc1ccc(S(=O)(=O)N2CCCC2)cc1)NCc1cccnc1	-1	7	i	-3	8
CCOC(=O)c1c(-c2ccco2)csc1NC(=O)CSc1nnc(N)s1	-4	-8	i	-2	54*
Nc1c(C(=O)Nc2ccc(Br)cc2)sc2nc(-c3ccco3)ccc12	-2	-9	+	-3	81*
Nc1ncnc2c1ncn2[C@@H]1O[C@H](CNCc2cccc(C#Cc3ccccc3)c2)[C@@H](O)[C@H]1O	·	-16	·	·	·
CCOC(=O)C(Cc1ccccc1)C(=O)Nc1cccc2ccccc12 (stereo unspecified)	-3	-13	i	-3	-4
Cc1c(-c2ccc(F)cc2)nc(N)c(C#N)c1-c1cccnc1	1	-5	i	-3	-1
CSc1nc2sc3c(c2c2nncn12)CCC3	11*	-9	i	-1	-3
O=C1COc2ccc(C(=O)CSc3nnc(-c4cccs4)n3Cc3ccccc3)cc2N1	9.3*	-118	i	-3	-1
O=C(O)c1c2c(nc3ccc(S(=O)(=O)N4CCC(C(=O)NCc5ccccc5)CC4)cc13)CCCC2	·	32	·	·	·
C=CCNC(=S)Nc1ccc2nsnc2c1	-1	-2	i	-2	4
O=c1[nH]c(=O)n2ncnc2[nH]1	·	-2	·	·	·
SMILES	VIM-2 inh	PABP1 MLLE inh	PABP polyA inh	IMP-1 inhibitor	eIF4H FP inh
OCC1(Cc2cccc(Cl)c2)CCCN(Cc2cnn(-c3ccccc3)c2)C1 (stereo unspecified)	0	-6	i	-1	-2
Cc1[nH]n(-c2ccccc2)c(=O)c1C(c1cccc([N+](=O)[O-])c1)c1c(C)[nH]n(-c2ccccc2)c1=O	-2	27	i	-1	-3
CCOC(=O)CCNC(=O)N1CCCC(N(C)CCc2ccccc2)C1 (stereo unspecified)	-3	-19	i	-5	5
NC(=O)c1c(NC(=O)C2CC=CCC2C(=O)O)sc2c1CCCCC2 (stereo unspecified)	-1	34	i	5.7*	37
COc1ccc(CN2CCNC(=O)C2CC(=O)NC2CCCC2)c(C)c1C (stereo unspecified)	-4	9	i	-4	-4
CC1SC(=Nc2ccccc2)N(S(=O)(=O)c2ccccc2)C1=O (stereo unspecified)	-3	4	i	1	-8
O=C1c2cccc3cccc(c23)C(=O)N1c1ccc(O)cc1	8.4*	13	i	-3	-4
CCN(CC(=O)NCc1ccc(Cl)cc1)C(=O)CNS(=O)(=O)c1ccc(NC(C)=O)cc1	-3	41*	i	-3	4
O=C(O)c1cccc(N2C(=O)c3cc([N+](=O)[O-])cc4cc([N+](=O)[O-])cc(c34)C2=O)c1	1	-2	+	1	68*
O=C(c1coc(=O)c(Br)c1)N1CCC(C(O)(c2ccccc2)c2ccccc2)CC1	-1	-22	i	-2	6
O=C(CN1CCN(Cc2ccc(F)cc2)CC1)Nc1nc2ccccc2s1	-3	4	i	-5	6
Cc1cnc(CN2CCc3c([nH]c4ccccc34)C2CC(C)C)[nH]1 (stereo unspecified)	-3	-38	+	-1	20
CC(=O)Nc1ccc(N2C(=O)CSC2c2ccc(F)cc2)cc1 (stereo unspecified)	-2	5	+	-4	98*
Nc1nonc1C(=O)N/N=C/c1ccc(-c2cccc(C(=O)O)c2)o1	-1	·	i	-1	55*
Cc1cc(C)nc(NN2C(=O)/C(=C/c3ccc(O)cc3)SC2=S)n1	7	-125	+	0	?
CC(C(=O)N(C)C1CCS(=O)(=O)C1)N1C(=O)/C(=C/c2ccco2)SC1=S (stereo unspecified)	-3	-8	i	2	33
CCCCc1cc(=O)oc2c3c(cc(OCC(=O)NCCCO)c12)OC(C)(C)CC3	-2	-8	i	-1	-10
Cn1c(=O)c2ncn(CC(=O)Nc3ccc4c5c(cccc35)CC4)c2n(C)c1=O	0	7	+	3	47*
COc1cc2cccc(OC)c(=O)c2c(O)c1OC	1	1	?	-2	-10
COc1ccc(-c2c[n+]3c(n2-c2ccccc2)CCCCC3)cc1	0	0	+	-1	?
COc1cccc(/C=C(\CC(=O)O)c2nc3ccccc3s2)c1	3	-10	i	-2	-4
Cc1ccc(C)n1-c1cc(S(=O)(=O)N2CCOCC2)ccc1N1CCCC1	-1	1	+	-2	92*
O=C(NC12CC3CC(CC(C3)C1)C2)c1cnccn1	-4	46*	i	-3	10
O=[n+]1c2c(n([O-])c3cc(Br)ccc31)CCCC2	-2	-2	i	-1	-1
CN1CCN(C2=C(Cl)C(=O)N(Cc3ccccc3)C2=O)CC1	2	0	+	-1	89*
COCCNC(=O)CSc1nc2cc(OC)c(OC)cc2c(=O)n1CCc1ccc(S(N)(=O)=O)cc1	-3	1	i	-3	-11
Cc1cc(C)c(NC(=O)NC(=O)C(Cl)(Cl)Cl)c(C)c1	0	-12	i	-1	2
CC(=O)OCC(=O)Nc1ccc(SC(F)F)cc1	1	30	i	-1	0
Cc1oc(/N=C/c2ccccc2O)c(C#N)c1C	-1	11	+	-3	79*
